From paper PMC11790068 (Journal of medicinal chemistry, 2015)
Entries after “also recorded” stand apart in the source; their conditions may differ.

Experiments:
[1] = system: CT-L activity of purified 20S human proteasomes (β5, β5i, β1i); assay: Enzyme kinetics assay, CT-L activity of purified 20S proteasomes; assay type: biochemical; conditions: for Inhibition of the CT-L activity of purified proteasomes: purified 20S CP and IP, β5, β5i, β1i, result in words; for Activation of the CT-L activity of proteasomes: at 10 μM, purified proteasomes
Procedure, shortened: (§1)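 Purified human 20S constitutive and immunoproteasome (0.5 µg/mL) was preincubated with test compound for 30 min at room temperature in 20 mM Tris-HCl, 0.5 mM EDTA, 0.035% SDS. Reactions were started with a subunit-selective AMC substrate: β1 Ac-nLPnLD-AMC 100 µM; β2/β2i Boc-LRR-AMC 200 µM; β5 Ac-WLA-AMC 20 µM; β1i Ac-PAL-AMC 100 µM; β5i Ac-ANW-AMC 100 µM. AMC fluorescence (ex 360/em 460 nm) was followed for 90 min at room temperature.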

[2] = system: proteasomal CT-L activity of RPMI 8226 cell extracts; assay: CT-L activity of proteasomes in cell extracts; assay type: biochemical, human; conditions: result in words
Procedure, shortened: (§2)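 Cytosolic extracts of RPMI-8226 cells were prepared by the Kisselev and Goldberg method and used in place of purified 20S proteasome. Hydrolysis of fluorogenic substrates was measured as AMC release: Suc-LLVY-AMC for CT-L, Z-LLE-AMC for C-L and Boc-LRR-AMC for T-L activity. Fluorescence was read at excitation 360 and emission 460 nm.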

[3] = molecular target: T1, proteasomal C-L activity of RPMI 8226 cell extracts (Homo sapiens, UniProt P28072); assay: C-L activity of proteasomes in cell extracts; assay type: biochemical; conditions: result in words
T1 sequence (P28072 1-239): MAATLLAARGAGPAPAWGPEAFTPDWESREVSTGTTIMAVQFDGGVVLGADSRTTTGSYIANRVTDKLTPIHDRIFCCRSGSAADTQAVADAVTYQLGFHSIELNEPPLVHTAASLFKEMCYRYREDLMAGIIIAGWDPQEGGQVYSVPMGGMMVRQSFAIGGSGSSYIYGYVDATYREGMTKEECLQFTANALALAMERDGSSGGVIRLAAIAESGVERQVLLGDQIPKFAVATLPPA
Procedure, shortened: as §2

[4] = system: proteasomal T-L activity of RPMI 8226 cell extracts; assay: T-L activity of proteasomes in cell extracts; assay type: biochemical, human; conditions: result in words
Procedure, shortened: as §2

[5] = system: proteasome in RPMI 8226 cell lysates (Suc-LLVY-AMC hydrolysis); assay: Jump dilution reversibility assay; assay type: biochemical, human
Procedure, shortened: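 RPMI 8226 lysate (30 µg total protein) was incubated with test compound at 10 µM in 20S proteasome assay buffer for 30 min at room temperature. Baseline Suc-LLVY-AMC hydrolysis was recorded in a cuvette. The mixture was then rapidly diluted 25-fold in assay buffer (10 to 0.4 µM compound), and substrate hydrolysis was monitored for about 30 min.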

[6] = system: cancer cell lines including LNCaP prostate cancer cells; assay: Cytotoxicity of G4-1 in cancer cell lines; assay type: cell-based, human; conditions: variety of cancer cell lines including LNCaP; 72 h
Procedure, shortened: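 Log-phase adherent cells were seeded at 7,000–10,000 per well; suspension RPMI 8226 cells were pelleted and seeded at 10,000 per well. Viability was read after 72 h by CellTiter Glo luminescence or CellTiter 96 Aqueous One absorbance.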

[7] = system: BxPC-3 cell lines with acquired resistance to bortezomib or carfilzomib; assay: Cytotoxicity in bortezomib- or carfilzomib-resistant BxPC-3 sublines; assay type: cell-based, human; conditions: BxPC-3 sublines adapted to 60 nM bortezomib or 200 nM carfilzomib
[8] = system: LNCaP tumors; assay: In vivo efficacy assay, LNCaP xenograft; parameters: species or system mouse; conditions: 5 mg/kg i.p. twice a week for 4 weeks
[9] = molecular target: C-L activity responsible β1 subunit of purified 20S human proteasome (Homo sapiens, UniProt P28072); assay: Enzyme kinetics assay, C-L activity of purified 20S proteasome; assay type: biochemical; conditions: result in words
Procedure, shortened: as §1

Compound: Cc1ccc(OS(=O)(=O)c2cccc(C(F)(F)F)c2)c(-c2cc(-c3ccccc3)n(CC(=O)N[C@@H]3CCNC3)n2)c1 [G4-1]
- Inhibition of the CT-L activity of purified proteasomes [1]: most potent inhibitor
- Inhibition of proteasomal CT-L activity of cell extracts [2]: effectively inhibit
- Inhibition of proteasomal C-L activity of cell extracts [3]: effectively inhibit
- Activity against the T-L activity of cell extracts [4]: no activity
- Inhibition of proteasomal activity after preincubation ([5]; 10 μM, 30 min preincubation with RPMI 8226 cell extracts): nearly complete inhibition
- Inhibitor dissociation half-life ([5]; after 25-fold dilution from 10 to 0.4 μM): approximately 3.2 min
- Mode of proteasome inhibition ([5]; jump dilution, upward curvature of progress curve): reversibility
- Anticancer activity against cancer cell lines [6]: good anticancer activity
- Impact of acquired resistance to bortezomib or carfilzomib on anticancer effect [7]: not negatively impacted
- Body weight of mice over the course of treatment [8]: maintained normal weight gain
- Systemic toxicity in mice [8]: without apparent systemic toxicity
- Tumor growth in vivo ([8]; nude mice bearing LNCaP tumors): effectively suppressed tumor growth

Compound: CC1=C(COC(=O)Cn2nc(-c3cc(C)ccc3OS(=O)(=O)c3cccc(C(F)(F)F)c3)cc2-c2ccccc2)Cc2ccccc21 [G4-16]
- Activation of the CT-L activity of proteasomes [1]: up to 200%

Compound: Cc1ccc(OS(=O)(=O)c2cccc(C(F)(F)F)c2)c(-c2cc(C3CCCCC3)n(CCN[C@@H]3CCNC3)n2)c1 [G4-40]
- Inhibition of the CT-L activity of purified proteasomes [1]: potently inhibit

Compound: Cc1ccc(OS(=O)(=O)c2cccc(C(F)(F)F)c2)c(-c2cc(C3CCCNC3)n(CCN[C@@H]3CCNC3)n2)c1 (stereo partly shown) [G4-41]
- Inhibition of the CT-L activity of purified proteasomes [1]: potently inhibit

Compound: Cc1ccc(OS(=O)(=O)c2cccc(C(F)(F)F)c2)c(-c2cc(C3CCCN(C(=O)N[C@@H]4CCNC4)C3)n(CCN[C@@H]3CCNC3)n2)c1 (stereo partly shown) [G4-42]
- Inhibition of the CT-L activity of purified proteasomes [1]: potently inhibit

Compound: Cc1ccc(OS(=O)(=O)c2cccc(C(F)(F)F)c2)c(-c2cc(-c3ccccc3)n(CCN[C@@H]3CCNC3)n2)c1 [G4]
- Inhibition of the CT-L activity of purified proteasomes [1]: potently inhibit; also recorded: selectively inhibits; also recorded: preferentially inhibits
- Inhibition of the C-L activity (β1) of purified proteasome [9]: selectively inhibits; also recorded: preferentially inhibits

Compound: Cc1ccc(OS(=O)(=O)c2ccc(F)c([N+](=O)[O-])c2)c(-c2cc(-c3ccccc3)n(CCN[C@@H]3CCNC3)n2)c1 [G4–21]
- Activation of the CT-L activity of proteasomes [1]: up to 200%
